Experimental data as given in ChEMBL document CHEMBL3297732, “Aryl-substituted aminobenzimidazoles targeting the hepatitis C virus internal ribosome entry site” (Bioorg Med Chem Lett, 2014).
The source made the active and inactive calls. The calls are words filed in the database; no cut-off is given here.

The compounds below were run on Internal ribosome entry site (IRES) (assay: Non-specific binding affinity to cyanine dye-labeled HCV IRES subdomain 2a RNA assessed as precipitation of dye labeled RNA at 50 to 100 uM by FRET assay in presence of Mg2+). Conditions: Hepacivirus hominis.

SMILES	Activity
CN(C)CCCOc1ccc2c(c1)nc(NC(=O)c1ccccc1)n2-c1ccc(N(C)C)cc1	Active
CN(C)CCCOc1ccc2c(c1)nc(O)n2-c1ccccc1	Active
CN(C)CCOc1ccc2c(c1)nc(O)n2-c1ccccc1	Active
CN(C)CCCOc1ccc2nc(O)n(-c3ccc(N(C)C)cc3)c2c1	Active

What follows are compounds tested against Internal ribosome entry site (IRES) (assay: Binding affinity to cyanine dye-labeled HCV IRES subdomain 2a RNA by FRET assay in presence of Mg2+). Conditions: not given.
Design: species or system Hepacivirus hominis
Procedure, shortened: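 Binding to IIa RNA measured by triplicate titration in a FRET assay that tracks ligand-induced conformational capture of the dye-labeled RNA. EC50 taken from a single-site dose-response fit to the titration data, with standard error from the triplicates.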

SMILES	EC50
CN(C)CCCn1c(N)nc2cccc(-c3cccc(N(C)C)c3)c21	290 µM
CN(C)CCOc1ccc2c(c1)nc(NC(=O)c1ccccc1)n2-c1ccccc1	> 500 µM
CN(C)CCCn1c(N)nc2ccc(Nc3ccncc3)cc21	160 µM
CC(=O)Nc1nc2cc(OCCN(C)C)ccc2n1-c1ccccc1	100 µM
CN(C)c1cccc(-n2c(N)nc3ccc(Nc4ccncc4)cc32)c1	100 µM
CN(C)CCCOc1ccc2c(c1)nc(NC(=O)c1ccccc1)n2-c1ccccc1	> 500 µM
CN(C)CCCn1c(N)nc2ccc(Nc3cccnc3)cc21	160 µM
CN(C)c1cccc(-n2c(N)nc3ccc(Nc4cccnc4)cc32)c1	74 µM
CN(C)CCCOc1ccc2c(c1)nc(N)n2-c1ccc(N(C)C)cc1	95 µM
CN(C)CCCOc1ccc2nc(N)n(-c3cccc(N(C)C)c3)c2c1	120 µM
CC(=O)Nc1nc2cc(OCCCN(C)C)ccc2n1-c1ccccc1	210 µM
